Drawing on ChEMBL document CHEMBL1909567, “Synthesis and structure-activity relationship studies in translocator protein ligands based on a pyrazolo[3,4-b]quinoline scaffold” (J Med Chem, 2011), this text covers IC50, Time and Activity for 28 compounds.

The structures appear in SMILES notation. pIC50: −log10 of the molar value.

Experiment [1] has as its target Translocator protein (Rattus norvegicus, UniProt P16257). As to the kind of experiment: Displacement of [3H]PK11195 from TSPO in Sprague-Dawley rat brain homogenates after 90 mins by liquid scintillation spectrometry. It is filed as tissue-based. In general terms: Displacement assays read how much labelled ligand stays bound in the presence of the test substance.

Experiment [2] relates to Mus musculus. The experiment can be described thus: Antianxiety activity in mouse assessed as increase in time spent in illuminated area at 30 mg/kg, po after 30 mins by light/dark box test (reference value: 116.4 +/- 7.5 sec). It is filed as functional. An outline of the steps:
(§1)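 Male mice, housed 15 per cage, placed in the test room 24 h before testing for acclimatization. Drugs were given po in 1% carboxymethylcellulose at 10 mL/kg, 30 min before the light/dark box test. Time spent in the light box (s) was recorded. Values are mean ± SEM of at least 8 mice per group. ANOVA with Fisher's PLSD was used against vehicle.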

Experiment [3] deals with Mus musculus. As to the kind of experiment: Antianxiety activity in mouse assessed as increase in time spent in illuminated area at 3 mg/kg, po after 30 mins by light/dark box test (reference value: 116.4 +/- 7.5 sec). Type of experiment: functional. The gist of the method: as §1
Experiment [4] deals with Mus musculus. The experiment can be described thus: Antianxiety activity in mouse assessed as increase in time spent in illuminated area at 10 mg/kg, po after 30 mins by light/dark box test (reference value: 116.4 +/- 7.5 sec). Type of experiment: functional. The gist of the method:
as §1

Experiment [5] deals with Rattus norvegicus. The experiment can be described thus: Antinociceptive activity in rat peripheral mononeuropathy model assessed as decrease in left paw pressure at 5 mg/kg, po after 30 mins by analgesimetry (reference value: 59.65 +/- 2.6 g). Type of experiment: functional.
Experiment [6] concerns Rattus norvegicus. As to the kind of experiment: Antinociceptive activity in rat peripheral mononeuropathy model assessed as decrease in right paw pressure at 50 mg/kg, po after 15 mins by analgesimetry (reference value: 34.8 +/- 3.7 g). Type of experiment: functional.
In experiment [7] the test system is Rattus norvegicus. The experiment can be described thus: Antinociceptive activity in rat peripheral mononeuropathy model assessed as decrease in left paw pressure at 50 mg/kg, po after 30 mins by analgesimetry (reference value: 59.65 +/- 2.6 g). Type of experiment: functional.
For experiment [8], the system named is Rattus norvegicus. The experiment can be described thus: Antinociceptive activity in rat peripheral mononeuropathy model assessed as decrease in right paw pressure at 5 mg/kg, po after 45 mins by analgesimetry (reference value: 32.9 +/- 2.6 g). It is filed as functional.
Experiment [9] deals with Rattus norvegicus. As to the kind of experiment: Antinociceptive activity in rat peripheral mononeuropathy model assessed as decrease in right paw pressure at 5 mg/kg, po after 15 mins by analgesimetry (reference value: 34.8 +/- 3.7 g). Type of experiment: functional.
Experiment [10] relates to Rattus norvegicus. The experiment can be described thus: Antinociceptive activity in rat peripheral mononeuropathy model assessed as decrease in left paw pressure at 5 mg/kg, po after 45 mins by analgesimetry (reference value: 63.0 +/- 2.4 g). Type of experiment: functional.
In experiment [11] the test system is Rattus norvegicus. As to the kind of experiment: Antinociceptive activity in rat peripheral mononeuropathy model assessed as decrease in left paw pressure at 50 mg/kg, po after 15 mins by analgesimetry (reference value: 63.5 +/- 2.8 g). It is filed as functional.
Experiment [12] concerns Rattus norvegicus. As to the kind of experiment: Antinociceptive activity in rat peripheral mononeuropathy model assessed as decrease in right paw pressure at 50 mg/kg, po after 45 mins by analgesimetry (reference value: 32.9 +/- 2.6 g). Type of experiment: functional.
The test system of experiment [13] is Rattus norvegicus. As to the kind of experiment: Antinociceptive activity in rat peripheral mononeuropathy model assessed as decrease in left paw pressure at 5 mg/kg, po after 15 mins by analgesimetry (reference value: 63.5 +/- 2.8 g). It is filed as functional.
For experiment [14], the system named is Rattus norvegicus. As to the kind of experiment: Antinociceptive activity in rat peripheral mononeuropathy model assessed as decrease in right paw pressure at 50 mg/kg, po after 30 mins by analgesimetry (reference value: 31.3 +/- 2.8 g). Type of experiment: functional.
For experiment [15], the system named is Rattus norvegicus. The experiment can be described thus: Antinociceptive activity in rat peripheral mononeuropathy model assessed as decrease in left paw pressure at 50 mg/kg, po after 45 mins by analgesimetry (reference value: 63.0 +/- 2.4 g). Type of experiment: functional.
In experiment [16] the test system is Rattus norvegicus. The experiment can be described thus: Antinociceptive activity in rat peripheral mononeuropathy model assessed as decrease in right paw pressure at 5 mg/kg, po after 30 mins by analgesimetry (reference value: 31.3 +/- 2.8 g). It is filed as functional.
In experiment [17] the test system is Mus musculus. As to the kind of experiment: Antianxiety activity in mouse assessed as increase in time spent in illuminated area at 1 mg/kg, po by light/dark box test (reference value: 116.4 +/- 7.5 sec). Type of experiment: functional. The gist of the method:
as §1

Translocator protein, sequence (P16257 whole entry, looked up): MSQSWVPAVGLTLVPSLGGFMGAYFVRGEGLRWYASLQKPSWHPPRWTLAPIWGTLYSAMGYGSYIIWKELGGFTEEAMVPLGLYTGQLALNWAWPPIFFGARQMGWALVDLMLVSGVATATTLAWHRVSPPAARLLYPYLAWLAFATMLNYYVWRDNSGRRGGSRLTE

On to `CCCN(CCC)C(=O)Cn1c2nc3ccccc3c(C)c2c(=O)n1-c1ccccc1`, for which the pIC50 in [1] was 7.05.

Regarding `CCN(CC)C(=O)Cn1c2nn(-c3ccccc3)c(=O)c-2c(C)c2ccccc21`, the pIC50 in experiment [1] is 9.08.

With `Cc1c2ccccc2nc2c1c(=O)n(-c1ccccc1)n2CC(=O)N(C)c1ccccc1`, the pIC50 in experiment [1] is 6.93.

`Cc1c2c(=O)n(-c3ccc(F)cc3)nc-2n(CC(=O)N(C)c2ccc(Cl)cc2)c2ccccc12` had a pIC50 in experiment [1] of 9.55.

Compound `Cc1c2ccccc2nc2c1c(=O)n(-c1ccccc1)n2CC(=O)N(Cc1ccccc1)Cc1ccccc1` gave a pIC50 in experiment [1] of 5.46.

Consider `CCN(CC)C(=O)Cn1c2nc3ccccc3c(C)c2c(=O)n1-c1ccccc1`, for which, in [1], the pIC50 is 6.74.

For the compound `COc1ccc(N(C)C(=O)Cn2c3nc4ccccc4c(C)c3c(=O)n2-c2ccccc2)cc1`, in experiment [1], the pIC50 is 7.77.

As to `Cc1c2ccccc2nc2c1c(=O)n(-c1ccccc1)n2CC(=O)N(C)c1ccc(Cl)cc1`, the results for the Time in experiment [2], in experiment [3] and in experiment [4] were 107.6 s, 103.8 s and 112.3 s, respectively. For the same compound, the Activity in experiment [5] is listed as 63.6 g; in experiment [6], 48.1 g; in experiment [7], 58 g; in experiment [8] it was 33.4 g; in [9] it was 39.2 g; in [10], 61.4 g. The Activity amounted to 61 g in experiment [11]; 37 g in experiment [12]; 57.8 g in experiment [13]; 44 g in experiment [14]; 59 g in experiment [15]; 35.9 g in [16]. Also, the pIC50 in [1] was 8.74.

Consider `Cc1c2c(=O)n(-c3ccccc3)nc-2n(CC(=O)N(C)c2ccc(Cl)cc2)c2ccccc12`, for which the pIC50 in [1] was 9.89.

Regarding `CCN(CC)C(=O)Cn1c2nc3ccccc3c(C)c2c(=O)n1-c1ccc(F)cc1`, the pIC50 in [1] is 5.64.

With `CCCCN(C)C(=O)Cn1c2nn(-c3ccc(F)cc3)c(=O)c-2c(C)c2ccccc21`, the pIC50 in [1] is 9.89.

`Cc1c2ccccc2nc2c1c(=O)n(-c1ccccc1)n2CC(=O)N(C)Cc1ccccc1` had a pIC50 in [1] of 6.06.

As for `CCN(Cc1ccccc1)C(=O)Cn1c2nc3ccccc3c(C)c2c(=O)n1-c1ccccc1`, in experiment [1], the negative-log IC50 (pIC50) is 6.66.

Turning to `CCCCN(C)C(=O)Cn1c2nn(-c3ccccc3)c(=O)c-2c(C)c2ccccc21`, the Time in experiment [3] is reported as 117.4 s; in experiment [17], 103.7 s; in experiment [4], 151.5 s. The same compound had a pIC50 in [1] of 9.85.

On to `CCCCN(Cc1ccccc1)C(=O)Cn1c2nc3ccccc3c(C)c2c(=O)n1-c1ccccc1`, for which, in experiment [1], the negative-log IC50 (pIC50) is 6.16.

`CCCCN(C)C(=O)Cn1c2nc3ccccc3c(C)c2c(=O)n1-c1ccc(F)cc1` showed a negative logarithm of the IC50 (pIC50) in [1] of 6.96.

Turning to `CCCCN(CCCC)C(=O)Cn1c2nc3ccccc3c(C)c2c(=O)n1-c1ccccc1`, the pIC50 in [1] is 6.82.

As to `Cc1c2ccccc2nc2c1c(=O)n(-c1ccccc1)n2CC(=O)N(Cc1ccccc1)C(C)C`, the negative-log IC50 (pIC50) in experiment [1] is 6.52.

`CN1C(=O)CN=C(c2ccccc2)c2cc(Cl)ccc21` [DIAZEPAM]: in experiment [17], the Time is given as 171.63 s.

`CCCN(CCC)C(=O)Cn1c2nc3ccccc3c(C)c2c(=O)n1-c1ccc(F)cc1` gave a pIC50 in experiment [1] of 7.06.

For the compound `Cc1c2ccccc2nc2c1c(=O)n(-c1ccc(F)cc1)n2CC(=O)N(C)c1ccc(Cl)cc1`, the figures for the Time in experiment [2], in experiment [3] and in experiment [4] were 111.3 s, 106.8 s and 117.5 s, respectively. Moreover, the Activity in [5] amounted to 57.7 g; in [6], 49.4 g; in experiment [7] it was 59.3 g; in [8], 36.3 g; in experiment [9] it was 35.6 g; in experiment [10] it was 64.1 g. In addition, the Activity is 60.7 g in [11]; 36.3 g in experiment [12]; 58.7 g in [13]; 47.2 g in [14]; 63.1 g in [15]; 36.4 g in [16]. The compound also gave a pIC50 in experiment [1] of 8.17.

As for `Cc1c2ccccc2nc2c1c(=O)n(-c1ccc(Cl)cc1)n2CC(=O)N(C)c1ccc(Cl)cc1`, the figures for the Time in [3], in [17] and in [4] were 135.2 s, 108.9 s and 169 s, respectively. Moreover, the Activity in [5] turned out to be 58.4 g; in [6], 56.3 g; in experiment [7] it was 61.8 g; in experiment [8] it was 32.7 g; in experiment [9] it was 44.8 g; in experiment [10], 63.8 g. Moreover, the Activity amounted to 62.2 g in experiment [11]; 42.5 g in experiment [12]; 61.4 g in [13]; 49.4 g in experiment [14]; 64.8 g in experiment [15]; 35.8 g in [16]. In addition, in experiment [1], the pIC50 is 7.80.

For the compound `CCN(Cc1ccccc1)C(=O)Cn1c(=O)n(C)c2cnc(-c3ccccc3)nc21`, the Time in [3] came out at 137.3 s; in experiment [17] it was 110.8 s; in [4] it was 162.3 s.

For `CCCN(CCC)C(=O)Cn1c2nc3ccccc3c(C)c2c(=O)n1-c1ccc(Cl)cc1`, in experiment [1], the pIC50 was 7.05.

Compound `CCCCN(CCCC)C(=O)Cn1c2nn(-c3ccccc3)c(=O)c-2c(C)c2ccccc21` gave a pIC50 in experiment [1] of 9.47.

In experiment [1], `Cc1c2ccccc2nc2c1c(=O)n(-c1ccccc1)n2CC(=O)N(C(C)C)C(C)C` gave a pIC50 of 5.86.

For `CCCCN(C)C(=O)Cn1c2nc3ccccc3c(C)c2c(=O)n1-c1ccc(Cl)cc1`, the pIC50 in experiment [1] was 6.84.

In turn, `CCCCN(C)C(=O)Cn1c2nc3ccccc3c(C)c2c(=O)n1-c1ccccc1` showed a pIC50 in [1] of 7.19.

Broadly, the pIC50 is −log10 of the IC50, conventionally taken in molar units. Lower therefore signals a large IC50.
